Sampled rows, rich in hits. Any-hit rate of the full collection: about 4%.
ERb coact inh – inhibitors of ERβ-SRC1 coactivator interaction, primary screen, biochemical, TR-FRET, ERβ LBD, SRC-1 peptide | TR-FRET ER-beta LBD / SRC1-Cy5 peptide binding; receptor agonist-loaded with 1 µM estradiol | inhibition, % at 25.6 µM | actives 1.3% (n = 86,000) | AID 633, 2007;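 active = compounds whose percent inhibition of the receptor-coactivator binding signal exceeds about 50% in the single-dose screen, limit read from the data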
Smad3 FoxH1 inh – Smad3/FoxH1 peptide binding inhibitors, primary screen, biochemical, TR-FRET; inhibition, % at 25 µM; actives 0.29% (n = 88,000); TR-FRET Smad3/Dy647-FoxH1 peptide binding, europium anti-His; Mothers against decapentaplegic homolog 3 (Homo sapiens), P84022;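 active = compounds that reduce the energy-transfer binding signal between the protein and its labelled peptide by more than half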
Target sequence (P84022 whole entry, looked up): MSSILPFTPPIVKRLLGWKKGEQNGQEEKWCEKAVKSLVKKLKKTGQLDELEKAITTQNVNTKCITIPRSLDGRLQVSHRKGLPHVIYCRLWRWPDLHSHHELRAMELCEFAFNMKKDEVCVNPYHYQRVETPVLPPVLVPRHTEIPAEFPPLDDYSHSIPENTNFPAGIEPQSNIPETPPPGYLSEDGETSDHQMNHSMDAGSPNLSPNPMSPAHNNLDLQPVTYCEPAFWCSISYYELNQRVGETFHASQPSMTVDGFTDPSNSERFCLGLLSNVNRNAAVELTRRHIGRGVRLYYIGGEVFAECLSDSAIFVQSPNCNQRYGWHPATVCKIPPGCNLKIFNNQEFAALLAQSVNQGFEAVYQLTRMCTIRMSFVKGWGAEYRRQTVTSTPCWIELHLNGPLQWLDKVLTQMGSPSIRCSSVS
ERa SRC1 pot – enhancers of ERα–SRC-1 coactivator binding, primary screen, biochemical, TR-FRET, ERα LBD, low estradiol. AID 639, 2007. TR-FRET ERalpha-LBD/SRC-Cy5 coactivator binding, 2 h; 100 = basal binding, no effect. actives 1.3% (n = 86,000). Estrogen receptor (Homo sapiens), P03372. coactivator binding (% of control), % at 25.6 µM; in the data active = activity above about 200%;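 also: binding measured in presence of low estradiol as agonist stimulus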
FAK blocker – FAK kinase inhibitors, primary screen, biochemical; biochemical FAK kinase activity assay; AID 727, 2007; actives 0.84% (n = 97,000); inhibition, %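 (tested at 7 µM)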; Focal adhesion kinase 1 (Homo sapiens), Q05397; in the data active = inhibition above about 19%
HIV Rev-RRE inh – HIV-1 Rev-RRE binding inhibitors, primary screen, biochemical, FRET, protein-RNA interaction; inhibition, % at 8 µM; P05866; actives 0.79% (n = 97,000); Rev peptide-RRE RNA binding;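 active = inhibition above the screen-wide mean plus 3 SD, cut at about 35% in these data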
Target sequence (P05866 whole entry, looked up): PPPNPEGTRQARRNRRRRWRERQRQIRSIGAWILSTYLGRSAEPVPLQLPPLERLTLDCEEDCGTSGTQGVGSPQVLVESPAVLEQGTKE
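Assay system: Labelled RRE RNA duplex and labelled Rev peptide | Times: 5 min preincubation and 15 min binding, 25 °C | Detection: FRET, ex 480 nm, em 540 and 671 nm | Evaluation: % inhibition of FRET ratio versus controls | Benchmarks: DMSO wells as 0% and neomycin B wells as 100% inhibition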
ERa coact inh – ERα–SRC-1 coactivator interaction inhibitors, primary screen, biochemical, TR-FRET, ERα LBD, estradiol-bound | Estrogen receptor (Homo sapiens), P03372 | TR-FRET ER-alpha LBD / SRC-1 peptide | inhibition, % at 25.6 µM | actives 1.7% (n = 86,000); in the data active = inhibition above about 50%
Of the large screens only hits and unclear results are named; the others gave an inactive call; [ ] = another dose, or the depositor's remark.

O=c1oc2c(O)c(O)cc3c(=O)oc4c(O)c(O)cc1c4c23	ERb coact inh 97.9[fluorescence artefact?], Smad3 FoxH1 inh 97.6, ERa coact inh 93.9[fluorescence artefact?] (no result: FAK blocker, HIV Rev-RRE inh)
O=C1C(Cl)=C(Nc2ccc(S(=O)(=O)Nc3ccccn3)cc2)C(=O)c2ccccc21	Smad3 FoxH1 inh 99.3 (no result: ERb coact inh, ERa SRC1 pot, FAK blocker, HIV Rev-RRE inh, ERa coact inh)
Cc1cccc(-n2cnc(C(=O)N/N=C\c3ccc(Br)cc3)c2)n1	ERa SRC1 pot 515.4[fluorescence artefact?]
CC(=O)[C@@H]1[C@@H]2C(=O)N(Cc3ccccc3)C(=O)[C@@H]2C2c3ccccc3C=CN21 (stereo not given in full)	HIV Rev-RRE inh 64
O=C(CSc1nnc(-c2ccccc2)o1)c1ccc2c(c1)OCCO2	none
CC1(C)Cc2nc3sc(C(=O)NCCO)c(N)c3cc2CO1	none
c1ccc2sc(SCN(C3CCCCC3)C3CCCCC3)nc2c1	Smad3 FoxH1 inh 62 (no result: ERb coact inh, ERa SRC1 pot, FAK blocker, HIV Rev-RRE inh, ERa coact inh)
C[C@H]1C[C@@H]2[C@@H]3CCC4=CC(=O)C=C[C@@]4(C)[C@@]3(Cl)[C@H](Cl)C[C@@]2(C)[C@]1(O)C(=O)COP(=O)(O)O	none (no result: ERb coact inh, ERa SRC1 pot, FAK blocker, HIV Rev-RRE inh, ERa coact inh)
COc1cccc(-c2nnc(SCC(=O)Nc3cc(C)on3)o2)c1	none (no result: ERb coact inh, Smad3 FoxH1 inh, ERa SRC1 pot, ERa coact inh)
COc1cccc(-c2cc(C(F)(F)F)nc(N3CCOCC3)n2)c1	none
COc1ccccc1-c1nnc2n1N=C(c1ccc(O)c(O)c1)CS2	ERb coact inh 74.5[fluorescence artefact?], ERa coact inh 60.1[fluorescence artefact?]
COc1ccc(C(=O)c2ccc(OC)c(OC)c2)cc1	none
COC(=O)COc1ccc2c(-c3ccc(OC)cc3)cc(=O)oc2c1	none
COc1ccccc1NC(=O)c1oc2ccccc2c1NC(=O)c1cc(OC)c(OC)c(OC)c1	none
CC1CCCCN1c1cc(C#N)c(C#N)cc1[N+](=O)[O-] (stereo not given)	none (no result: ERb coact inh, Smad3 FoxH1 inh, ERa SRC1 pot, ERa coact inh)
Cc1ccc(NC(=O)c2cc(-c3cccc(O)c3)on2)cc1C	none
O=C(Cn1cc(C(=O)c2ccco2)c2ccccc21)NC1CCCC1	ERa SRC1 pot 554.2[fluorescence artefact?]
CC1CN(c2nc3c(c(=O)n(Cc4ccc(Cl)c(Cl)c4)c(=O)n3C)n2C)CC(C)O1 (stereo not given)	none
O=C(Cc1cn2ccsc2n1)OCc1ccccc1	none
CCOC(=O)C1=C(N)n2c(s/c(=C\c3cccnc3)c2=O)=C(C(=O)OC)C1c1cccnc1 (stereo not given)	ERa SRC1 pot 266.4[fluorescence artefact?], ERa coact inh 72.4[fluorescence artefact?]
Cc1ccc(S(=O)(=O)CCC(=O)OCC(=O)Nc2ncc(Cl)cc2Cl)cc1	none
Cc1ccc(CNC(=O)c2cc3c(=O)n4ccccc4nc3n(Cc3ccco3)c2=N)cc1	ERb coact inh 54.6[fluorescence artefact?], ERa coact inh 81.7[fluorescence artefact?] (no result: FAK blocker, HIV Rev-RRE inh)
COc1cc(-c2c(C#N)c(N)nc3c2c(C)nn3-c2ccc(C)c(C)c2)cc(OC)c1OC	ERb coact inh 53.7[fluorescence artefact?], ERa SRC1 pot 458.8[fluorescence artefact?] (no result: FAK blocker, HIV Rev-RRE inh)
C/C(N)=C(/C#N)C(=O)COC(=O)C1CCC(C(C)(C)C)CC1 (stereo not given)	none
CCC(C)(C)C1CCC(=NNC(=O)c2ccoc2C)CC1 (stereo not given)	none (no result: ERb coact inh, Smad3 FoxH1 inh, ERa SRC1 pot, ERa coact inh)
O=C(CSc1nnc2scc(-c3ccccc3)n12)c1ccc2c(c1)OCCO2	ERa SRC1 pot 436.9[fluorescence artefact?]
O=C(Nc1ccc(Cc2ccncc2)cc1)C1CCC(N2C(=O)C3CC=CCC3C2=O)CC1 (stereo not given)	ERb coact inh 52.8, Smad3 FoxH1 inh 56.4, ERa coact inh 55.3
COc1cc2nc(N3CCNCC3)nc(N)c2cc1OC	ERa coact inh 87[fluorescence artefact?]
CCn1c(N2CCN(C(=S)NCCc3ccccc3)CC2)nc2ccccc21	none (no result: ERb coact inh, Smad3 FoxH1 inh, ERa SRC1 pot, ERa coact inh)
COCC(=O)Nc1c(C(=O)Nc2ccccc2OC)oc2ccccc12	ERa SRC1 pot 213.3[fluorescence artefact?]
COc1ccc(-c2c(C#N)c(N)nc3c2CCCCCC3)cc1OC	none
COC(=O)C(NC(=O)CCc1c(C)nc2ncnn2c1C)C(C)C (stereo not given)	ERb coact inh 66.3[fluorescence artefact?]
O=C1C2C3C=CC(C3)C2C(=O)N1c1cccc2cccnc12 (stereo not given)	ERb coact inh 51
CCC(C)C(NC(=O)C(N)CC(C)C)C(=O)NC(CCC(=O)OCc1ccccc1)C(N)=O (stereo not given)	ERa SRC1 pot 211.3
N=c1c(C(=O)NCc2ccco2)cc2c(=O)n3ccccc3nc2n1Cc1ccccc1	none
O=C(NCc1cccnc1)c1ccc(CN2CCc3ccccc3C2)cc1	none
c1ccc(CNc2nc3ccccc3n3cnnc23)nc1	none
Cn1c(O)c(C(C#N)=C2N=c3ccccc3=N2)c2ccccc21	ERa coact inh 80[fluorescence artefact?]

Screens deposited in PubChem by several laboratories.
